# HIV Env fusion: HIV envelope-mediated fusion inhibition; HeLa-JRFL Env/CEM21 cell fusion, luciferase; inhibition, % at 12.3 µM; 360,000 tested, 1.1% active; AID 651610;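 active = mean replicate inhibition score of at least 50 and every replicate individually at or above 50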;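 note: 0% = plate neutral controls and 100% = maraviroc near 300 nM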
# NR2E3 ag-1: agonists of human NR2E3 nuclear receptor; CHO-S Gal4-NCOR/VP16-NR2E3 two-hybrid, luciferase; inhibition of corepressor binding, % at 3.98 µM; 360,000 tested, 0.35% active; AID 602229;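 active = inhibition above the mean of all tested compounds plus 3 SD, cut at about 70% in these data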;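 note: 0% = DMSO with NR2E3 transfected cells and 100% = cells lacking NR2E3 construct; higher means lower luciferase signal from less NR2E3 corepressor binding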
# NR2E3 ag-2: NR2E3 (human) agonism; 320,000 tested, 0.12% active; GST-NR2E3/biotin-RetCOR TR-FRET, 1536-well; AID 2300; inhibition of corepressor binding, % at 4.78 µM; Q9Y5X4;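 active = percent inhibition above the cutoff of mean plus 3 SD of all tested compounds, set per screening campaign, cut at about 20% in these data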;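 note: 0% = DMSO wells and 100% = biotin wells as full block of FRET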
#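 Material – GST-tagged NR2E3 plus biotinylated RetCOR corepressor · Quantity – NR2E3 fusion 1.35 nM · Times – 5 h incubation at 4 °C · Medium – pH 7.5 Tris-based buffer · Technique – TR-FRET, Eu(K)-anti-GST donor, streptavidin-D2 acceptor, ex 340, em 617/671 nm · Benchmarks – high control biotin, low control 0.6% DMSO · Format – 1536-well plates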
# GalR3 antagonist: antagonists of human GalR3 | O60755 | HEK293 GalR3-CNG cAMP membrane potential fluorescence; galR3 body fused to GalR1 C-terminus | inhibition, % at 3 µM | 360,000 tested, 0.44% active;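 active = inhibition above the screen-wide average plus 3 SD, cut at about 13% in these data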;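 note: forskolin and galanin both at EC90 stimulate the cells; cAMP rise reported by CNG channel membrane potential dye signal; 0% = forskolin plus galanin with DMSO and 100% = forskolin alone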
# Target sequence (O60755 1-299 limits assumed): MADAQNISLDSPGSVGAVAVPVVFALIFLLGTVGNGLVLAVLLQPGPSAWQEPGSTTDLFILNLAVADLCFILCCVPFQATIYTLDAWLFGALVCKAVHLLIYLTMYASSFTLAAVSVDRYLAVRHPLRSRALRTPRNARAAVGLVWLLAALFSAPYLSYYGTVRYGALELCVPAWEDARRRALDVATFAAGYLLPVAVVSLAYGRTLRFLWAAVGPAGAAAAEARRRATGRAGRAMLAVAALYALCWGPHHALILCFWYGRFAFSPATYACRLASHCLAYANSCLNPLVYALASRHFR
# GAA850 FXN act: frataxin GAA850 promoter activation | HEK293 lucGAA850 FXN promoter luciferase reporter, 24 h; percent of 10 µM SAHA response | activation, % at 6 µM | 360,000 tested, 0.56% active;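 active = activation above the average of all compounds screened plus 3 SD, cutoff fixed separately per campaign, cut at about 7.5% in these data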;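 note: 0% = DMSO wells and 100% = 10 µM SAHA wells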
# V-ATPase pH: yeast V-ATPase proton transport regulation by pHLuorin; 350,000 tested, 0.37% active; S. cerevisiae, pHLuorin cytosolic pH fluorescence; response, % at 10 µM; in the data active = response mostly above about 7.3%, no sharp cut-off; inactive = mostly below about 5.4%; note: actives read high
# Active calls of the source: *; nt = no result given; [ ] = remark or other dose. Shown are actives, neighbours in structure and some others; about 2.2% of the full set was active somewhere.
SMILES,HIV Env fusion,NR2E3 ag-1,NR2E3 ag-2,GalR3 antagonist,GAA850 FXN act,V-ATPase pH
CCCN1C[C@@H](C)[C@@H](OC)CN(C)C(=O)c2cc(NC(=O)C3CCC3)ccc2OC[C@@H]1C,1[16.7 µM],nt,nt,nt,nt,nt
O=C(CSc1nc2ncc(Cl)cc2[nH]1)Nc1cccc(F)c1,5,36,0,-6,-1,2
C[C@@H]1CN([C@@H](C)CO)C(=O)Cc2cc(NS(=O)(=O)c3ccccc3)ccc2O[C@H]1CN(C)Cc1ccc(Cl)c(Cl)c1,88*[16.7 µM],nt,nt,nt,nt,nt
COC(=O)[C@]1(Cc2ccccc2)N[C@H](CN(C)C(=O)Nc2ccccc2)[C@@H]2C(=O)N(Cc3ccccc3)C(=O)[C@@H]21,-30,-39,nt,-1,-6,-1
CCOC(=O)c1oc2ccc(S(=O)(=O)Nc3ccc4c(c3)n(C)c(=O)n4C)cc2c1C,-4,77*,-3,-2,1,-2
O=C(NC1CCCC1)C(c1ccncc1)N(C(=O)c1csnn1)c1ccc(F)cc1 (stereo not drawn),6,-17,3,-6,1,2
O=C(O)c1ccc(OCc2occc2C(=O)O)cc1,-2,9,3,1,-3,17*
CC(C)C#Cc1ccc2c(c1)O[C@@H](CN(C)C)[C@@H](C)CN([C@H](C)CO)S2(=O)=O,-20[16.7 µM],nt,nt,nt,nt,nt
CC(=O)N[C@H]1[C@H](O/N=[N+](\[O-])N2CCCC2)OC(CO)[C@@H](O)[C@@H]1O (stereo partly drawn),1[16.7 µM],nt,nt,nt,nt,nt
CC(NC(=O)CN(C)CC(=O)Nc1ccc(Cl)c(C(F)(F)F)c1)c1ccccc1 (stereo not drawn),103*,20,-2,-4,1,-1
COc1ccc(-c2cc(C(F)(F)F)nc(SCC(=O)NCc3cccs3)n2)cc1,56*,-8,4,-4,-2,-2
CC(C)(C)NC(=O)C(c1ccc(F)cc1)N(Cc1ccco1)C(=O)c1csnn1 (stereo not drawn),4,-9,2,-4,0,-5
COC(=O)[C@]12C[C@H](CC(=O)NCc3ccc(OC)c(OC)c3)C(=O)N(CCC3=CCCCC3)C1=C[C@H](C(C)(C)C)O[C@@H]2C,82*,nt,nt,-4,nt,nt
O=C(Cc1ccncc1)NCC[C@@H]1CC[C@@H](NC(=O)C2CCCCC2)[C@@H](CO)O1,2[16.7 µM],nt,nt,nt,nt,nt
CCOc1ccc(C(=O)NCC(=O)OCc2c(C)noc2C)cc1OCC,8,14,-3,4,0,13*
O=C(NCCNC(=O)c1cc(OCC(F)(F)F)ccc1OCC(F)(F)F)Nc1cccc(C(F)(F)F)c1,84*,18,0,-4,-2,1
COc1ccc(S(=O)(=O)N(C)C[C@H]2Oc3cc(C4=CCCC4)ccc3S(=O)(=O)N([C@@H](C)CO)C[C@H]2C)cc1,69*[16.7 µM],nt,nt,nt,nt,nt
CCCC(O)C#Cc1cnc2c(c1)C(=O)N([C@H](C)CO)C[C@H](C)[C@H](CN(C)C(=O)NC1CCCCC1)O2 (stereo partly drawn),9[16.7 µM],nt,nt,nt,nt,nt
CC1=CC(=O)C2=C(C)CCC3C(C)C(=O)OC3C12 (stereo not drawn),nt,-28,nt,-2,-1,nt
C[C@H]1CN([C@@H](C)CO)C(=O)c2c(c3ccccc3n2C)-c2ccccc2CO[C@H]1CN(C)C(=O)CCC(F)(F)F,63*[16.7 µM],nt,nt,nt,nt,nt
COc1ccc(CCC(=O)Nc2cccc(S(=O)(=O)N3CCCCCC3)c2)cc1OC,nt,-15,2,-3,-1,0
C/C(=N\Nc1nc2ccccc2[nH]1)c1ccccn1,65*,-105,1,-7,-9,1
C[C@H]1CN([C@@H](C)CO)C(=O)Cc2cc(NC(=O)Cc3ccccc3)ccc2O[C@H]1CN(C)Cc1ccc(C(=O)O)cc1,9[16.7 µM],nt,nt,nt,nt,nt
CCS(=O)(=O)N[C@H]1CC[C@@H](CC(=O)NCc2ccc(Cl)cc2)O[C@@H]1CO,70*[16.7 µM],nt,nt,nt,nt,nt
COc1ccc(CNC(=O)N(C)C[C@@H]2OCc3ccccc3-c3c(n(C)c4ccccc34)C(=O)N([C@@H](C)CO)C[C@H]2C)cc1,38[16.7 µM],nt,nt,nt,nt,nt
COc1ccc(-c2cn[nH]c2N)c(OC)c1,81*,9,2,-5,-5,5
O=C1C(Cl)=C(NCCc2ccccc2)C(=O)c2ccccc21,6,-20,nt,5,3,12*
Cc1ccc(S(=O)(=O)N[C@@H]2CC[C@H](CCNC(=O)C3CC3)O[C@@H]2CO)cc1,5[16.7 µM],nt,nt,nt,nt,nt
